From article PMC4018401 (Journal of Medicinal Chemistry, 2014)

Assays:
HepG2 cytotoxicity assay = format: cell-based; conditions: human, HepG2 cells
[1] = Microsomal stability, rat and human liver microsomes; format: in vitro ADME; conditions: rat and human hepatic microsomes
[2] = tested on: P. yoelii (Kenya strain) infected mice; experiment: In vivo efficacy against murine malaria; design: species or system Plasmodium yoelii; conditions: for in vivo antimalarial activity: P. yoelii in mice, oral; for times less effective than 7 against murine malaria: relative to compound 7
Procedure, shortened: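 Female CF1 mice infected intravenously with 2.5–5.0 × 105 P. yoelii (Kenya strain) parasitized erythrocytes from a donor; groups of four. Test compound in PEG-400 given by oral gavage once daily for 4 days, starting the day after inoculation; initial doses 0.1–10 mg/kg/day, adjusted if needed. Chloroquine phosphate as positive control. Day-5 parasitemia read from Giemsa smears. Cure means parasite-free 30 days after the last dose; NRD is the dose needed for cure.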

[3] = molecular target: T1, P. falciparum cytochrome bc1 complex (Plasmodium falciparum, UniProt Q02768); experiment: Inhibition of P. falciparum cytochrome bc1; format: biochemical
T1 sequence (Q02768 1-376): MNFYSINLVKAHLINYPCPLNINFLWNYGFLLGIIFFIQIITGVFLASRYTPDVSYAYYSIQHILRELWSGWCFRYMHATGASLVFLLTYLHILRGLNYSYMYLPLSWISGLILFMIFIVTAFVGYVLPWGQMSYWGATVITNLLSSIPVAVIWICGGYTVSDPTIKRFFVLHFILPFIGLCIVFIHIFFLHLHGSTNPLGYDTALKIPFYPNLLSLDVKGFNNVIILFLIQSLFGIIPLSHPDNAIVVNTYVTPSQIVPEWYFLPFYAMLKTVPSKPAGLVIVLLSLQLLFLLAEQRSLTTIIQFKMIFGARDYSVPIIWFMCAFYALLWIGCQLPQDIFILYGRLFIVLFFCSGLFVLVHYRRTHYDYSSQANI
Procedure, shortened: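 Cytochrome c reductase assays. P. falciparum mitochondria: stirred cuvette at 35 °C with 100 μM decylubiquinol, 100 μM horse heart cytochrome c, 0.1 mg/mL dodecyl maltoside, 60 mM HEPES pH 7.4, 10 mM malonate, 1.0 mM EDTA, 2.0 mM KCN. Human HEK-293 mitochondria: detergent-solubilised; 50 mM Tricine pH 8.0, 100 mM KCl, 4 mM KCN, 50 μM each substrate. Baseline-subtracted initial rates expressed as fraction of uninhibited control.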

[4] = tested on: P. yoelii (Kenya strain) infected mice; conditions: side-by-side tests; cited from earlier work
[5] = tested on: P. falciparum Tm93-C1088 (atovaquone resistant clinical isolate); experiment: SYBR Green I parasite growth inhibition, P. falciparum Tm93-C1088; format: cell-based; conditions: Plasmodium falciparum, 72 h, read-out: EC50 TM93-C1088 (WRAIR)
Procedure, shortened: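 Atovaquone-resistant Thai isolate with cytochrome b Y268S, grown asynchronously in human erythrocytes (RPMI-1640/HEPES/hypoxanthine/Albumax II; 5% O2, 5% CO2, 90% N2). Triplicate 2-fold dilutions, 2% hematocrit, 0.2% starting parasitemia, 72 h at 37 °C. SYBR Green I dye–detergent added for 1 h in the dark at room temperature, fluorescence read at ex 497/em 520 nm. EC50 by nonlinear regression against drug-free wells; at least three determinations.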

Structure (SMILES)	IC50 (HepG2 cytotoxicity assay) [µM]	metabolic stability in microsomes [1]	also measured
COc1cc2[nH]c(C)c(-c3ccc(Oc4ccc(OC(F)(F)F)cc4)cn3)c(=O)c2cc1Cl [Compound 25b, 6-Chloro-7-methoxy-2-methyl-3-(5-(4-(trifluoromethoxy)phenoxy)pyridin-2-yl)quinolin-4(1H)-one]	> 10		
Cc1[nH]c2ccccc2c(=O)c1-c1ccc(Oc2ccccc2)cc1 [Compound 3, 2-Methyl-3-(4-phenoxyphenyl)quinolin-4(1H)-one]	> 10		
Cc1[nH]c2ccc(Cl)cc2c(=O)c1-c1ccc(Oc2ccc(OC(F)(F)F)cc2)cc1 [Compound 5, 6-Chloro-2-methyl-3-(4-(4-(trifluoromethoxy)phenoxy)phenyl)quinolin-4(1H)-one]	> 10		
COc1cc2[nH]c(C)c(-c3ccc(Oc4ccc(OC(F)(F)F)cc4)cc3)c(=O)c2cc1F [Compound 18b, 6-Fluoro-7-methoxy-2-methyl-3-(4-(4-(trifluoromethoxy)phenoxy)phenyl)quinolin-4(1H)-one]	> 10		
COc1cc2[nH]c(C)c(-c3ccc(Oc4cccc(OC(F)(F)F)c4)cc3)c(=O)c2cc1Cl [Compound 20a, 6-Chloro-7-methoxy-2-methyl-3-(4-(3-(trifluoromethoxy)phenoxy)phenyl)quinolin-4(1H)-one]		metabolically unstable	in vivo antimalarial activity [2]: ineffective in vivo
O=C1C(O)=C([C@H]2CC[C@H](c3ccc(Cl)cc3)CC2)C(=O)c2ccccc21 [atovaquone, reference compound]	> 10		
COc1ccc2c(=O)c(-c3ccc(Oc4ccc(OC(F)(F)F)cc4)cc3)c(C)[nH]c2c1 [Compound 6, 7-Methoxy-2-methyl-3-(4-(4-(trifluoromethoxy)phenoxy)phenyl)quinolin-4(1H)-one]	> 10	metabolized at a moderate to intermediate rate	
CCCCCCCc1c(C)nc2cc(OC)ccc2c1O [endochin, reference compound]	> 10		in vivo antimalarial activity [2]: inactive in vivo
COc1cc2[nH]c(C)c(-c3cnc(Oc4ccc(OC(F)(F)F)cc4)nc3)c(=O)c2cc1Cl [Compound 25c, 6-Chloro-7-methoxy-2-methyl-3-(2-(4-(trifluoromethoxy)phenoxy)pyrimidin-5-yl)quinolin-4(1H)-one]	> 10		
COc1cc2[nH]c(C)c(-c3ccc(Oc4ccc(OC(F)(F)F)cc4)nc3)c(=O)c2cc1Cl [Compound 25a, 6-Chloro-7-methoxy-2-methyl-3-(6-(4-(trifluoromethoxy)phenoxy)pyridin-3-yl)quinolin-4(1H)-one]	> 10		times less effective than 7 against murine malaria [2]: 3–10 times
COc1cc2[nH]c(C)c(-c3ccc(Oc4ccc(OC(F)(F)F)cc4)cc3)c(=O)c2cc1Cl [Compound 7, 6-Chloro-7-methoxy-2-methyl-3-(4-(4-(trifluoromethoxy)phenoxy)phenyl) quinolin-4(1H)-one]	> 10		parasite selectivity (P. falciparum vs human cytochrome bc1) [3]: ≥ 20000 fold; fold more effective than atovaquone against murine malaria [4]: 30 fold; EC50 [5]: 0.001 µM
COc1cc2[nH]c(C)c(-c3ccc(Oc4ccccc4)cc3)c(=O)c2cc1F [Compound 13, 6-Fluoro-7-methoxy-2-methyl-3-(4-phenoxyphenyl)quinolin-4(1H)-one]	> 10		
Cc1[nH]c2ccc(F)cc2c(=O)c1-c1ccc(Oc2ccc(OC(F)(F)F)cc2)cc1 [Compound 18a, 6-Fluoro-2-methyl-3-(4-(4-(trifluoromethoxy)phenoxy)phenyl)quinolin-4(1H)-one]	> 10		
Cc1[nH]c2ccccc2c(=O)c1-c1ccc(Oc2ccc(OC(F)(F)F)cc2)cc1 [Compound 4, 2-Methyl-3-(4-(4-(trifluoromethoxy)phenoxy)phenyl)quinolin-4(1H)-one]	> 10	no detectable degradation	
COc1cc2[nH]c(C)c(-c3ccc(Oc4ccc(F)cc4)cc3)c(=O)c2cc1Cl [Compound 20d, 6-Chloro-3-(4-(4-fluorophenoxy)phenyl)-7-methoxy-2-methylquinolin-4(1H)-one]		metabolically stable	
COc1cc2[nH]c(C)c(-c3ccc(Oc4ccc(Cl)cc4)cc3)c(=O)c2cc1Cl [Compound 20c, 6-Chloro-3-(4-(4-chlorophenoxy)phenyl)-7-methoxy-2-methylquinolin-4(1H)-one]	> 10	metabolically stable	times less effective than 7 against murine malaria [2]: 3–10 times
COc1cc2[nH]c(C)c(-c3ccc(Oc4ccc(C(F)(F)F)cc4)cc3)c(=O)c2cc1Cl [Compound 20b, 6-Chloro-7-methoxy-2-methyl-3-(4-(4-(trifluoromethyl)phenoxy)phenyl)quinolin-4(1H)-one]		metabolically stable	
